Published values collected from several papers.
Protocols differ between the studies behind these lines.
Organism: Trypanosoma brucei
Read-out: parasite growth

COC(=O)C1CCN(C(=O)c2ccc(N(C)Cc3cnc4nc(N)nc(N)c4n3)cc2)CC1 gave an inhibition of 26% (resazurin; 10 µM, 72 h).
CNC1CC(c2ccc(Cl)c(Cl)c2)c2ccccc21 (centres unmarked) gave an EC50 of 1970 nM (blood stage).
Nc1nc(N)nc(Nc2ccc([As]3SCC(CO)S3)cc2)n1 (centres unmarked) gave an IC50 of 7 nM (RHODESIENSE STIB900).
O=C(O)c1ccccc1-c1ccccc1C(=O)Nc1cc2c3ccccc3ccc2c2ccccc12 gave an EC50 of 24400 nM (resazurin; 72 h).
The inhibition of COC(=O)C1CCN(C(=O)c2ccc(NCc3cnc4nc(N)nc(N)c4n3)cc2)CC1 is reported as 16% (resazurin; 10 µM, 72 h).
Cc1nn(C)c(C)c1NS(=O)(=O)c1c(Cl)cc(-c2ccnc(N3CCNCC3)c2)cc1Cl gave an EC50 of 0.6 nM (RHODESIENSE).
O=C(O)c1ccccc1-c1ccccc1C(=O)Nc1ccc2c(c1)oc(=O)c1ccccc12 has an EC50 of > 50000 nM (resazurin; 72 h).
c1ccc(CCCN2CCN(CCOC(c3ccccc3)c3ccccc3)CC2)cc1 gave an EC50 of 9300 nM (blood stage).
